Format in all cases: functional, cell-based
Settings in all cases: Homo sapiens

One test has as its system C170. Kind of test: Tested for cytotoxicity against C170 colorectal carcinoma cell line by [75Se]selenomethionine uptake assay, in vitro.
The subject of test [1] is T-24. Kind of test: Tested for cytotoxicity against antigen negative T-24 bladder carcinoma cells having only 3-5% antigen expression. The essentials: (§1)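 Cytotoxicity was measured as inhibition of [75Se]selenomethionine uptake in a microplate assay, with cells incubated continuously with drug or conjugate. Antigen-positive 791T osteosarcoma cells carry about 6 × 10⁵ antigens/cell; T-24 bladder carcinoma cells carry about 3–5% of that level. Both lines were grown as monolayers in Eagle's MEM with 10% newborn calf serum and passaged using trypsin (0.25%)/EDTA (0.5%).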

In test [2] the test system is 791T cell line. Briefly: Tested for cytotoxicity against antigen positive 791T osteosarcoma cells […]. The method in brief:
as §1

Test [3] relates to 791T cell line. Kind of test: Tested for cytotoxicity against antigen positive 791T osteosarcoma cells of conjugate AH1.11 (Type H3: MSR-28); <20% inhibition achieved. The essentials:
as §1

Test [4] deals with 791T cell line. Kind of test: Tested for cytotoxicity against antigen positive 791T osteosarcoma cells of conjugate H1.11 (Type H3: MSR-28); <20% inhibition achieved. The essentials: as §1
The subject of test [5] is 791T cell line. Kind of test: Tested for cytotoxicity against antigen positive 791T osteosarcoma cells […]; <20% inhibition achieved. The method in brief: as §1
Test [6] relates to T-24. Kind of test: Tested for cytotoxicity against antigen negative T-24 bladder carcinoma cells of conjugate H1.11 (Type H3: MSR-28); <20% inhibition achieved. The essentials:
as §1

The test system of test [7] is T-24. Kind of test: Tested for cytotoxicity against antigen negative T-24 bladder carcinoma cells of conjugate AH1.11 (Type H3: MSR-28); 20%-40% inhibition achieved. The essentials:
as §1

Test [8] has as its system T-24. Kind of test: Tested for cytotoxicity against antigen negative T-24 bladder carcinoma cells of conjugate H1.11 (Type H1: MSR-33). The essentials:
as §1

Test [9] deals with 791T cell line. Kind of test: Tested for cytotoxicity against antigen positive 791T osteosarcoma cells of conjugate AH1.11 (Type H1: MSR-33). The method in brief:
as §1

Test [10] deals with 791T cell line. Kind of test: Tested for cytotoxicity against antigen positive 791T osteosarcoma cells of conjugate H1.11 (Type H1: MSR-33). The method in brief: as §1
The test system of test [11] is T-24. Kind of test: Tested for cytotoxicity against antigen negative T-24 bladder carcinoma cells of conjugate AH1.11 (Type H1: MSR-33). The method in brief: as §1
Test [12] relates to T-24. Kind of test: Tested for cytotoxicity against antigen negative T-24 bladder carcinoma cells having only 3-5% antigen expression; <20% inhibition achieved. The method in brief:
as §1

For test [13], the system named is T-24. Briefly: Tested for cytotoxicity against antigen negative T-24 bladder carcinoma cells of conjugate H1.11 (Type H2: MSR-26). The method in brief:
as §1

Test [14] relates to T-24. Briefly: Tested for cytotoxicity against antigen negative T-24 bladder carcinoma cells of conjugate AH1.11 (Type H2: MSR-26). The essentials: as §1
Test [15] relates to 791T cell line. Briefly: Tested for cytotoxicity against antigen positive 791T osteosarcoma cells of conjugate AH1.11 (Type H2: MSR-26). The method in brief: as §1
The subject of test [16] is 791T cell line. Briefly: Tested for cytotoxicity against antigen positive 791T osteosarcoma cells […] (49% inhibition achieved at 100 micro g/mL).
The subject of test [17] is 791T cell line. Kind of test: Tested for cytotoxicity against antigen positive 791T osteosarcoma cells of conjugate H1.11 (Type H2: MSR-26) (less than 20% inhibition achieved). The essentials:
as §1

For test [18], the system named is 791T cell line. Kind of test: Tested for cytotoxicity against antigen positive 791T osteosarcoma cells of conjugate H1.11 (Type H2: MSR-26). The method in brief: as §1

The structures appear in SMILES notation. In brackets after ≈: the same amount, converted by molar mass. Several values for one entry are separate records, joined by “and”; a condition that tells them apart may be missing. Equal values may be shown once. Where only a bound is given, the exact number is not on record here.

In ChEMBL document CHEMBL1126703, “Synthesis of 2'-deoxyuridine and 5-fluoro-2'-deoxyuridine derivatives and evaluation in antibody targeting studies” (J Med Chem, 1993) one finds IC50 data, which are given here for ten compounds.

As for `O=c1[nH]c(=O)n([C@H]2C[C@H](O)[C@@H](CO)O2)cc1F` [FLOXURIDINE], the 50% inhibitory concentration (IC50) in the test on C170 was 0.1 µg/mL and 400 nM; with T-24 [1] it was 1 µg/mL and 4.1 µM; with 791T cell line [2] it was 0.8 µg/mL and 3.2 µM.
On to `CCCCNC(=O)/C=C/C(=O)NC[C@H]1O[C@@H](n2cc(F)c(=O)[nH]c2=O)C[C@@H]1O`, for which the 50% inhibitory concentration (IC50) was > 100 µg/mL and > 300 µM with T-24 [1]; > 100 µg/mL and > 300 µM in the test with 791T cell line [2].
On to `NC[C@H]1O[C@@H](n2cc(F)c(=O)[nH]c2=O)C[C@@H]1O`, for which the IC50 in the test on C170 is 26 µg/mL and 107 µM.
Take `O=c1[nH]cc(F)c(=O)[nH]1` [FLUOROURACIL]: the IC50 in the test with C170 was 0.3 µg/mL and 2 µM; in the test on T-24 [1], 0.5 µg/mL and 4.1 µM; in the test with 791T cell line [2] it was 0.7 µg/mL and 5.5 µM.
In the case of `O=C(O)c1ccc(NC(=O)[C@H]2O[C@@H](n3cc(F)c(=O)[nH]c3=O)C[C@@H]2O)cc1`, the IC50 in the test with 791T cell line [3] is > 1 µg/mL and > 2.6 µM; in the test on 791T cell line [4], > 3 µg/mL and > 7.9 µM; in the test on 791T cell line [5], > 100 µg/mL and > 300 µM; with T-24 [6], > 3 µg/mL and > 7.9 µM; in the test with T-24 [7] it was > 1 µg/mL and > 2.6 µM; in the test with T-24 [1], 100 µg/mL and 263 µM.
For `O=C(O)CCC(=O)NC[C@H]1O[C@@H](n2cc(F)c(=O)[nH]c2=O)C[C@@H]1O`, the IC50 was 5.7 µg/mL and 16.6 µM with T-24 [8]; 0.4 µg/mL and 1.1 µM in the test with 791T cell line [9]; 7.1 µg/mL and 20.6 µM with 791T cell line [10]; 21 µg/mL and 62 µM with T-24 [1]; > 100 µg/mL and > 290 µM in the test with 791T cell line [2]; 0.4 µg/mL and 1.1 µM with T-24 [11].
Consider `CCOC(=O)c1ccc(NC(=O)[C@H]2O[C@@H](n3cc(F)c(=O)[nH]c3=O)C[C@@H]2O)cc1`, for which the IC50 in the test with 791T cell line [5] was > 100 µg/mL and > 300 µM; in the test with T-24 [12], > 100 µg/mL and > 300 µM.
With `CCOC(=O)CCC(=O)NC[C@H]1O[C@@H](n2cc(F)c(=O)[nH]c2=O)C[C@@H]1O`, the half-inhibitory concentration (IC50) is > 100 µg/mL and > 280 µM in the test with T-24 [1]; > 100 µg/mL and > 280 µM in the test on 791T cell line [2].
For `O=C(O)[C@H]1O[C@@H](n2cc(F)c(=O)[nH]c2=O)C[C@@H]1O`, in the test on C170, the IC50 was 10 µg/mL and 41 µM.
Turning to `O=C(O)/C=C/C(=O)NC[C@H]1O[C@@H](n2cc(F)c(=O)[nH]c2=O)C[C@@H]1O`, the half-maximal inhibitory concentration (IC50) in the test with T-24 [13] was > 10 µg/mL and > 30 µM; in the test on T-24 [14], > 0.5 µg/mL and > 1.5 µM; in the test on 791T cell line [15], > 0.5 µg/mL and > 1.5 µM; in the test with T-24 [1], 79 µg/mL and 231 µM; in the test with 791T cell line [16] it was 320 µM; with 791T cell line [17], more than 10 µg/mL. Besides, the IC50 in the test on 791T cell line [18] was more than 30 µM; with 791T cell line [2] it was 110 µg/mL (≈ 320 µM).

A word on the IC50: it is the midpoint of a concentration-inhibition curve. Lower therefore signals greater potency in that assay.
